These results are taken from ChEMBL document CHEMBL1158102, “Biologically active triterpenoid saponins from Acanthopanax senticosus” (J Nat Prod, 2006).

Molecules are shown by their SMILES. Calls of active or inactive are those of the source. The rule behind the calls is not given here.

What is called inhibition is the relative decrease from the control value, in per cent.

For this assay, the target named is T1, Pancreatic triacylglycerol lipase (Homo sapiens) (UniProt P16233).
T1 sequence (whole entry): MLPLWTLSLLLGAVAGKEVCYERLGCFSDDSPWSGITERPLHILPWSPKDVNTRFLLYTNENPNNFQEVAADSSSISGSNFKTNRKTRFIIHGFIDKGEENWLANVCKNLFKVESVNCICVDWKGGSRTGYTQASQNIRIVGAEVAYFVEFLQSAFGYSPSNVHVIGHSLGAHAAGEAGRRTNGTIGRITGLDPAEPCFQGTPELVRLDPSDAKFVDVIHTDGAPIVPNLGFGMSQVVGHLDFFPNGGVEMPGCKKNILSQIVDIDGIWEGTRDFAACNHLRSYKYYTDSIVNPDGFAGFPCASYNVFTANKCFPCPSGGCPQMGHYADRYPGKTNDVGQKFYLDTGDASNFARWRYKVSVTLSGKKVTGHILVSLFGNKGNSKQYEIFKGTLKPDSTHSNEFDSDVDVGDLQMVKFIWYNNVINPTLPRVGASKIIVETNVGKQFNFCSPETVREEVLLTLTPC
Kind of assay: Inhibition of pancreatic lipase assessed as umoles of oleic acic released per millimiter of triolein per hour at 1 mg/mL. The gist of the method: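 Lipase activity measured as rate of oleic acid release from triolein. Substrate: sonicated triolein, phosphatidylcholine and taurocholic acid in 0.1 M TES buffer pH 7.0 with 0.1 M NaCl. Incubated with pancreatic lipase (10 units) and sample for 30 min at 37 °C. Free fatty acids extracted, converted to copper salts, reacted with bathocuproine, absorbance read at 480 nm. Means ± SEM of three experiments.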
On to `C[C@@H]1O[C@@H](O[C@H]2[C@H](O[C@H]3CC[C@]4(C)[C@H]5CC=C6[C@@H]7CC(C)(C)CC[C@]7(C(=O)O[C@@H]7O[C@H](CO[C@@H]8O[C@H](CO)[C@@H](O[C@@H]9O[C@@H](C)[C@H](O)[C@@H](O)[C@H]9O)[C@H](O)[C@H]8O)[C@@H](O)[C@H](O)[C@H]7O)CC[C@@]6(C)[C@]5(C)CC[C@H]4C3(C)C)OC[C@H](O)[C@@H]2O)[C@H](O)[C@H](O)[C@H]1O`, for which the outcome was inactive. In the case of `C=C1CC[C@]2(C(=O)O[C@@H]3O[C@H](CO[C@@H]4O[C@H](COC(C)=O)[C@@H](O[C@@H]5O[C@@H](C)[C@H](O)[C@@H](O)[C@H]5O)[C@H](O)[C@H]4O)[C@@H](O)[C@H](O)[C@H]3O)CC[C@]3(C)C(=CC[C@H]4[C@H]3CC[C@H]3C(C)(C)[C@@H](O[C@@H]5OC[C@H](O)[C@H](O)[C@H]5O[C@@H]5O[C@@H](C)[C@H](O)[C@@H](O)[C@H]5O)CC[C@]43C)[C@@H]2C1`, the inhibition was -80.5%. Regarding `C[C@@H]1O[C@@H](O[C@H]2[C@H](O[C@H]3CC[C@]4(C)[C@H]5CC=C6[C@@H]7C[C@](C)(C(=O)O)CC[C@]7(C(=O)O)CC[C@@]6(C)[C@@H]5CC[C@H]4C3(C)C)OC[C@H](O)[C@@H]2O)[C@H](O)[C@H](O)[C@H]1O`, the inhibition worked out at 44.9%. On the same count and under the same terms, with `C=C1CC[C@]2(C(=O)O[C@@H]3O[C@H](CO[C@@H]4O[C@H](CO)[C@@H](O[C@@H]5O[C@@H](C)[C@H](O)[C@@H](O)[C@H]5O)[C@H](O)[C@H]4O)[C@@H](O)[C@H](O)[C@H]3O)CC[C@]3(C)C(=CC[C@H]4[C@H]3CC[C@H]3C(C)(C)[C@@H](O[C@@H]5OC[C@H](O)[C@H](O)[C@H]5O)CC[C@]43C)[C@@H]2C1` the figure was 46.5%; with `C=C(C)[C@@H]1CC[C@]2(C(=O)O[C@@H]3O[C@H](CO[C@@H]4O[C@H](CO)[C@@H](O[C@@H]5O[C@@H](C)[C@H](O)[C@@H](O)[C@H]5O)[C@H](O)[C@H]4O)[C@@H](O)[C@H](O)[C@H]3O)CC[C@]3(C)[C@H](C[C@H]4OC(=O)C[C@@H](O)[C@]5(C)[C@@H]4[C@@]3(C)CC[C@H]5C(=C)C)[C@@H]12`, 56.1%. As to `C[C@@H]1O[C@@H](O[C@H]2[C@H](O[C@H]3CC[C@]4(C)[C@H]5CC=C6[C@@H]7C[C@](C)(CO)CC[C@]7(C(=O)O)CC[C@@]6(C)[C@@H]5CC[C@H]4C3(C)C)OC[C@H](O)[C@@H]2O)[C@H](O)[C@H](O)[C@H]1O`, the inhibition is 33%. On to `CC(=O)OC[C@H]1O[C@@H](OC[C@H]2O[C@@H](OC(=O)[C@]34CCC(C)(C)C[C@H]3C3=CC[C@H]5[C@@H](CC[C@H]6C(C)(C)[C@@H](O[C@@H]7OC[C@H](O)[C@H](O)[C@H]7O[C@@H]7O[C@H](CO)[C@@H](O)[C@H](O)[C@H]7O)CC[C@]56C)[C@]3(C)CC4)[C@H](O)[C@@H](O)[C@@H]2O)[C@H](O)[C@@H](O)[C@@H]1O[C@@H]1O[C@@H](C)[C@H](O)[C@@H](O)[C@H]1O`, for which the outcome was inactive. In the case of `C[C@@H]1O[C@@H](O[C@H]2[C@H](O)[C@@H](O)[C@H](OC[C@H]3O[C@@H](OC(=O)[C@]45CCC(C)(C)C[C@H]4C4=CC[C@@H]6[C@@]7(C)CC[C@H](O[C@@H]8OC[C@H](O)[C@H](O)[C@H]8O)C(C)(C)[C@@H]7CC[C@@]6(C)[C@]4(C)CC5)[C@H](O)[C@@H](O)[C@@H]3O)O[C@@H]2CO)[C@H](O)[C@H](O)[C@H]1O`, the result was inactive. Consider `C=C1CC[C@]2(C(=O)O[C@@H]3O[C@H](CO[C@@H]4O[C@H](COC(C)=O)[C@@H](O[C@@H]5O[C@@H](C)[C@H](O)[C@@H](O)[C@H]5O)[C@H](O)[C@H]4O)[C@@H](O)[C@H](O)[C@H]3O)CC[C@]3(C)C(=CC[C@H]4[C@H]3CC[C@H]3C(C)(C)[C@@H](O[C@@H]5OC[C@H](O)[C@H](O)[C@H]5O)CC[C@]43C)[C@@H]2C1`, for which the inhibition is -46.7%. For `C=C1CC[C@]2(C(=O)O[C@@H]3O[C@H](CO[C@@H]4O[C@H](COC(C)=O)[C@@H](O[C@@H]5O[C@@H](C)[C@H](O)[C@@H](O)[C@H]5O)[C@H](O)[C@H]4O)[C@@H](O)[C@H](O)[C@H]3O)CC[C@]3(C)C(=CC[C@H]4[C@H]3CC[C@H]3C(C)(C)[C@@H](O[C@@H]5OC[C@H](O)[C@H](O)[C@H]5O[C@@H]5O[C@H](CO)[C@@H](O)[C@H](O)[C@H]5O)CC[C@]43C)[C@@H]2C1`, the outcome was inactive. `C[C@@H]1O[C@@H](O[C@H]2[C@H](O[C@H]3CC[C@]4(C)[C@H]5CC=C6[C@@H]7CC(C)(C)CC[C@]7(C(=O)O[C@@H]7O[C@H](CO[C@@H]8O[C@H](CO)[C@@H](O[C@@H]9O[C@@H](C)[C@H](O)[C@@H](O)[C@H]9O)[C@H](O)[C@H]8O)[C@@H](O)[C@H](O)[C@H]7O)[C@H](O)C[C@@]6(C)[C@@H]5CC[C@H]4C3(C)C)OC[C@H](O)[C@@H]2O)[C@H](O)[C@H](O)[C@H]1O`: the inhibition stood at 38.3%.

In the case of `CC(=O)OC[C@H]1O[C@@H](OC[C@H]2O[C@@H](OC(=O)[C@]34CCC(C)(C)C[C@H]3C3=CC[C@H]5[C@@H](CC[C@H]6C(C)(C)[C@@H](O[C@@H]7OC[C@H](O)[C@H](O)[C@H]7O[C@@H]7O[C@@H](C)[C@H](O)[C@@H](O)[C@H]7O)CC[C@]56C)[C@]3(C)CC4)[C@H](O)[C@@H](O)[C@@H]2O)[C@H](O)[C@@H](O)[C@@H]1O[C@@H]1O[C@@H](C)[C@H](O)[C@@H](O)[C@H]1O`, the outcome was inactive.

In the case of `C=C1CC[C@]2(C(=O)O[C@@H]3O[C@H](CO[C@@H]4O[C@H](CO)[C@@H](O[C@@H]5O[C@@H](C)[C@H](O)[C@@H](O)[C@H]5O)[C@H](O)[C@H]4O)[C@@H](O)[C@H](O)[C@H]3O)CC[C@]3(C)C(=CC[C@H]4[C@H]3CC[C@H]3C(C)(C)[C@@H](O[C@@H]5OC[C@H](O)[C@H](O)[C@H]5O[C@@H]5O[C@@H](C)[C@H](O)[C@@H](O)[C@H]5O)CC[C@]43C)[C@@H]2C1`, the result was inactive. Turning to `C=C(C)[C@@H]1CC[C@]2(C(=O)O[C@@H]3O[C@H](CO[C@@H]4O[C@H](CO)[C@@H](O[C@@H]5O[C@@H](C)[C@H](O)[C@@H](O)[C@H]5O)[C@H](O)[C@H]4O)[C@@H](O)[C@H](O)[C@H]3O)CC[C@]3(C)[C@H](CC[C@@H]4[C@@](C)(CCC(=O)O)[C@H](C(=C)C)CC[C@]43C)[C@@H]12`, the inhibition stood at 44.6%.

In the case of `C=C1CC[C@]2(C(=O)O[C@@H]3O[C@H](CO[C@@H]4O[C@H](CO)[C@@H](O[C@@H]5O[C@@H](C)[C@H](O)[C@@H](O)[C@H]5O)[C@H](O)[C@H]4O)[C@@H](O)[C@H](O)[C@H]3O)CC[C@]3(C)C(=CC[C@H]4[C@H]3CC[C@H]3C(C)(C)[C@@H](O[C@@H]5OC[C@H](O)[C@H](O)[C@H]5O[C@@H]5O[C@H](CO)[C@@H](O)[C@H](O)[C@H]5O)CC[C@]43C)[C@@H]2C1`, the result was inactive.
